# Reference: publication PMC3246390 (Organic & biomolecular chemistry, 2011)
# “Also recorded” adds a separate entry of the source. Where two headings read alike, the source gives them in different places.
# Experiments:
# mice [1] = type: in vivo; settings: 5 µg intraperitoneal; for cytokine secretion (INF-γ and IL-4): IL-4 at 4h and INF-γ at 16h
# Procedure, shortened: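 Each mouse received an intraperitoneal injection of 5 µg glycolipid (6"-modified α-GalCer analogues, galacturonic acid and α-d-fucopyranosyl types). Serum IL-4 was measured at 4 h and serum INF-γ at 16 h after injection.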
# [2] = biological target: T1, mouse Vα14Vβ8.2 NKT TCR (glycolipid presented by mouse CD1d) (Mus musculus, UniProt P11609); type: binding; settings: for Kass / Kdiss: Langmuir 1:1 model; for Kdiss: TCR dissociation from mouse CD1d-glycolipid complex
# T1 sequence (P11609 19-297): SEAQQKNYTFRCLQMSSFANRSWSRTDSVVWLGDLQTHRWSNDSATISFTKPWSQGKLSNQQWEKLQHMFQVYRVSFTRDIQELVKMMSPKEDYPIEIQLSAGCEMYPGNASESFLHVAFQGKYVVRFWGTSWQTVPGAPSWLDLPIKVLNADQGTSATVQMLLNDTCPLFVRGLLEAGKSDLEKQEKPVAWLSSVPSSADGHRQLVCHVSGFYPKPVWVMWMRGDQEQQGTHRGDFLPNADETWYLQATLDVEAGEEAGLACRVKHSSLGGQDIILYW
# T1 sequence (P01887 21-119 partner): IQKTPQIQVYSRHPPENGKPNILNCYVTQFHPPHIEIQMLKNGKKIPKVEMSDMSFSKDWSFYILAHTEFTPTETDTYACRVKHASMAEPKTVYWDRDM
# T1 sequence (P01849 1-110 partner): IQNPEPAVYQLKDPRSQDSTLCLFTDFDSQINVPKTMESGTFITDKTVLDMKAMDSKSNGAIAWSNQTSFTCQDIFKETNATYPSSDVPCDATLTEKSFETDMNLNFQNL
# mice [3] = settings: cited from earlier work
# [4] = tested on: lung and breast cancer in mice; settings: lung and breast cancer (GSL-1’: mice bearing lung cancer, equal doses); cited from earlier work
# mice [5] = settings: i.v. administration; cited from earlier work
# [6] = SPR, TCR binding to mouse CD1d-glycolipid complex
# [7] = read-out: KD(Kdiss/Kass), SPR, TCR binding to mouse CD1d-glycolipid complex
Compound,"Kass [2, 6]",Kdiss ([2]; SPR),"Kd [2, 7]",cytokine secretion (INF-γ and IL-4) (mice [1]; serum),further results
"α-C-GalCer [compound 3, reference compound]",–,–,–,–,"Th1/Th2 polarization (mice [1]; INF-γ versus IL-4): no polarization; IL-4 secretion (Th2 response) (mice [1]; serum, measured at 4h): strong Th2 response; INF-γ secretion (mice [1]; serum, measured at 16h): superior INF-γ inducer"
"CCCCCCCCCCCCCCCCCCCCCCCCCC(=O)N[C@@H](CO[C@H]1O[C@H](CO)[C@H](O)[C@H](O)[C@H]1O)[C@H](O)[C@H](O)CCCCCCCCCCCCCC [KRN7000 (1), α-galactosylceramide, reference compound]",–,–,–,–,Kd [2]: 11.2 ± 0.2 nM; kon ([2]; read-out: Kass): 130000 M⁻¹ s⁻¹; koff ([2]; read-out: Kdiss): 0.00145 s⁻¹
"1-O-(6-deoxy-α-D-galactopyranosyl)-2-hexacosylamino-octadecane-1,3,4-triol [compound 4]",80000 ± 3000 M⁻¹ s⁻¹,0.00526 ± 0.00029 s⁻¹,64.8 ± 6 nM,–,IFN-γ induction compared to α-GalCer (mice [3]): superior to α-GalCer
"1-O-(α-D-galactopyranosyluronate)-2-hexacosylamino-octadecane-1,3,4-triol [compound 13]",100000 ± 9000 M⁻¹ s⁻¹,–,165 ± 38.3 nM,minor cytokine secretion,efficacy towards cancer compared to α-GalCer [4]: more effective; secretion of INF-γ compared to α-GalCer (mice [5]): drastically lower secretion of INF-γ
"1-O-(6-deoxy-α-D-galactopyranosyl)-2-hexacosylamino-octadecane-1,3,4-triol [compound 12]",100000 ± 20000 M⁻¹ s⁻¹,0.00648 ± 0.0018 s⁻¹,74.4 ± 25 nM,weak cytokine secretion; also recorded: low cytokine release,–
"CCCCCCCCCCCCCCC(O)C(O)C(CO[C@H]1O[C@H](C(=O)O)[C@H](O)[C@H](O)[C@H]1O)NC(=O)CCCCCc1ccccc1 (stereo partly drawn) [compound 14, 1-O-(α-D-galactopyranosyluronate)-2-(6-phenylhexanoyl)amino-octadecane-1,3,4-triol]",110000 ± 6000 M⁻¹ s⁻¹,0.00811 ± 0.0012 s⁻¹,75.3 ± 15.2 nM,abolishes all activity; also recorded: low cytokine release,–
